Measured values reported in PMC6571060 (Cancer research, 2019).
Entries after “also recorded” stand apart in the source; their conditions may differ.

What was measured:
wt-KRas NSCLC cell lines = test: 2D growth on plastic of NSCLC cell line panel; format: cell-based; conditions: 72 hr
[1] = Mouse body weight during treatment; format: in vivo, NOD-SCID mice; conditions: PHT-7.3 treatment, 200 mg/kg ip daily
In short: (§1)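 About 10⁷ log-phase NSCLC cells in 0.2 mL PBS were injected subcutaneously into the flank of female NOD-SCID mice, 10 per group. Daily 200 mg/kg ip dosing began at tumor volumes of 50–150 mm³, for 20 days (A549, H441) or 21 days (H1975). Caliper volumes were taken twice weekly and body weight weekly. P values were computed at end of dosing.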

[2] = system: wt-KRas H1975 NSCLC xenograft; test: Antitumor activity, H1975 xenograft; format: in vivo, NOD-SCID mice; conditions: 200 mg/kg ip daily for 21 days
In short: as §1

[3] = system: mut-KRasG12V H441 xenograft; test: Antitumor activity, H441 xenograft; format: in vivo, NOD-SCID mice; conditions: 200 mg/kg ip daily for up to 20 days
In short: as §1

[4] = system: mut-KRas(G12S) A549 xenograft; test: Antitumor activity, A549 xenograft; format: in vivo, NOD-SCID mice; conditions: 200 mg/kg ip daily for up to 20 days
In short: as §1

PH domain of Cnk1 [5] = biological target: T1, PH domain of Cnk1 (Homo sapiens, UniProt Q969H4); test: SPR displacement of PtdIns; format: binding; conditions: 50 μM
T1 sequence (Q969H4 403-502 limits assumed): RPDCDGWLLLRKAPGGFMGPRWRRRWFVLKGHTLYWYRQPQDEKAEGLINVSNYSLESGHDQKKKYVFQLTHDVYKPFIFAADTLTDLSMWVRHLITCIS
In short: (§2)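 The Cnk1 PH domain was expressed with an N-terminal glutathione S-transferase fusion and captured on a CM5 chip with a Gst capture kit. Compound binding or PtdIns(3,4,5)P₃ displacement was run by SPR on a Biacore T200.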

wt-KRas NSCLC cells = test: 3D growth inhibition; format: cell-based
In short: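 NSCLC lines were tested for mycoplasma and authenticated before study and every 2 months in culture. Anchorage-independent growth was measured in soft agarose using a modified 96-well method, with test compound present. IC50 values were derived for 3D growth inhibition.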

[6] = system: p-Egfr, activated RalB and Rho in A549 NSCLC tumor xenografts; test: Western blot / GTP activation of downstream signaling in A549 tumor xenografts; format: in vivo, mice; conditions: 200 mg/kg ip
In short: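 A549 xenograft tumors were sampled at 4 and 24 hr after a single 200 mg/kg ip dose, and 4 hr after the last dose of 6 days' daily dosing, 4 mice per time point. Blots probed phospho-Egfr Tyr1068 and other signaling proteins. RalA/B, Rho and total Ras GTP were measured by activation kits.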

[7] = biological target: T2, Cnk1 and mut-KRas co-localization in HEK293 cells (Homo sapiens, UniProt Q969H4); test: Confocal microscopy / FLIM of Cnk1-GFP and mut; format: cell-based
T2 sequence (Q969H4 1-720): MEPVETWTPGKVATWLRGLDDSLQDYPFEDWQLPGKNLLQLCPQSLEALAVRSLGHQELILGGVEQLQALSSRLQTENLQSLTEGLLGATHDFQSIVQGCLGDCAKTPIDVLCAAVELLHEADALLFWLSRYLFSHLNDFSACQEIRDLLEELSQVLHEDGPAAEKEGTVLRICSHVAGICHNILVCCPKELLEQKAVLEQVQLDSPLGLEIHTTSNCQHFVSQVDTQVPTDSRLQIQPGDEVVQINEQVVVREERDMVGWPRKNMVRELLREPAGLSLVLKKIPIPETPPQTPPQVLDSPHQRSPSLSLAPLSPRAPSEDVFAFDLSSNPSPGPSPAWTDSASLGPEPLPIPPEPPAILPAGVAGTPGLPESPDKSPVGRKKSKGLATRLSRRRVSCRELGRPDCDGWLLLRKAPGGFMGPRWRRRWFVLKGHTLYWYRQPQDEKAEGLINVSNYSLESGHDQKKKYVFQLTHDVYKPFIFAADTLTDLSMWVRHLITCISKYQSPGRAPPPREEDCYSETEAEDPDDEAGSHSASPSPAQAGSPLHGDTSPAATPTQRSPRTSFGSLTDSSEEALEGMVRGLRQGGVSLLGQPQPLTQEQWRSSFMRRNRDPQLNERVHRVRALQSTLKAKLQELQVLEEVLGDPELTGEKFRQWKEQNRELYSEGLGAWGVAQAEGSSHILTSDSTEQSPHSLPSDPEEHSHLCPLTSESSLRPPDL
In short: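 HEK293 cells co-expressed Cnk1-GFP and mut(G12D)-KRas-RFP and were incubated 1 hr with 50 μM test compound. Confocal laser scanning microscopy assessed membrane co-localization. FLIM average fluorescence lifetime was taken from co-localization images, with lifetime shortening from FRET indicating direct Cnk1–KRas interaction.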

RalB and Rho activation = test: Western blot / GTP activation of downstream K-Ras signaling in mut-KRAS cells; format: cell-based; conditions: panel of mut-KRAS cells, 24 hr
In short: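 Mut-KRas NSCLC cells were exposed 24 hr to 25 μM test compound; A549 received a concentration range. Western blots used rabbit monoclonal phospho- and total-protein antibodies. RalA, RalB, Rho and Ras GTP levels were measured with activation kits per manufacturer instructions.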

PH domain of Cnk1 [8] = biological target: T1, PH domain of Cnk1; test: SPR binding to the Gst-tagged PH domain of Cnk1; conditions: read-out: Cnk1 binding Kd, SPR spectroscopy
In short: as §2

[9] = system: PH domains of Pdpk1, Btk, Akt1, and Plekha7; test: SPR binding selectivity against other PH domains
[10] = Pharmacokinetics in mice after intraperitoneal administration; format: in vivo; conditions: 10 mg/kg
mut-KRas NSCLC cells = test: 3D growth inhibition; format: cell-based; conditions: read-out: Growth inhibition IC50 mut-Ras; mean IC50, 3D growth; H2122, Calu1, H2009, H441, H358, H1573, H23, H1373, A549, H1944, H647
mut-KRas cells = test: Cell proliferation in a small group of mut-KRas cells; format: cell-based
In short: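 Cells were exposed to test compound for 72 hr. Growth was then read by XTT cell viability assay.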

Cell migration = test: Cell migration; format: cell-based

Co-localization of Cnk1 and mut-KRas at the cell plasma membrane ([7]; confocal microscopy, HEK293 cells, 50 μM, 1 hr): blocked the co-localization
Kd (PH domain of Cnk1 [8]): 4.7 µM
Binding to PH domain of Cnk1 compared to PH domains of Pdpk1, Btk, Akt1, and Plekha7 [9]: selective binding
Pharmacokinetics Cl [10]: 133 mL·min/kg
Pharmacokinetics t½β [10]: 4.33 h
SMILES: Cc1ccc(-c2csc(Cn3nc(CC4OCCCO4)c4ccccc4c3=O)n2)cc1 [PHT-7.3]
2D growth of wt-KRas NSCLC cell lines (wt-KRas NSCLC cell lines): not inhibited except for two lines H1437 and H2023
Body weight [1]: no loss of body weight
Antitumor activity, H1975 xenograft [2]: not in the wt-KRas H1975 NSCLC xenograft
Antitumor activity, H441 xenograft [3]: cytostatic antitumor activity
Antitumor activity, A549 xenograft [4]: cytostatic antitumor activity
Displacement of PtdIns(3,4,5)P3 binding to the PH domain of Cnk1 (PH domain of Cnk1 [5]): displaced; also recorded: displacement of PtdIns([3],[4],[5])P3 binding
IC50 (wt-KRas NSCLC cells; read-out: Growth inhibition IC50 wt-KRas, mean IC50, 3D growth, H266, H1299, H1975, H3255, H1437, H2023): 69 µM
3D anchorage independent growth of wt-KRas cells (wt-KRas NSCLC cells; soft agarose, except H1437 and H2023): still not inhibited
Activated RalB and Rho signaling in tumor xenografts [6]: down-regulation of activated RalB and Rho signaling
p-Egfr level in tumor xenografts [6]: increased levels of p-Egfr
Binding of Cnk1 to mut-KRAS by FLIM lifetime ([7]; FLIM lifetime plots, compound-treated cells): inhibited the binding of Cnk1 to mut-KRAS; also recorded: inhibited Cnk1 interaction with mut-KRAS
RalB and Rho activation in mut-KRAS cells (RalB and Rho activation): decreased RalB and Rho activation
IC50 (mut-KRas NSCLC cells): 19 µM
Cell proliferation, small group of mut-KRas cells (mut-KRas cells): inhibit cell proliferation
Cell migration (Cell migration): inhibited
